Laboratory results published in ChEMBL document CHEMBL3352690, “Synthesis and evaluation of arylpiperazines derivatives of 3,5-dioxo-(2H,4H)-1,2,4-triazine as 5-HT1AR ligands” (Bioorg Med Chem Lett, 2014).

Legend:
[1] = biological target: T1, Adrenergic receptor alpha-1 (Homo sapiens, UniProt P35348+P25100+P35368); experiment: Displacement of [3H]-7-methoxyprazosin from alpha1 adrenergic receptor (unknown origin) by competition binding assay
T1 sequence (P35348 whole entry): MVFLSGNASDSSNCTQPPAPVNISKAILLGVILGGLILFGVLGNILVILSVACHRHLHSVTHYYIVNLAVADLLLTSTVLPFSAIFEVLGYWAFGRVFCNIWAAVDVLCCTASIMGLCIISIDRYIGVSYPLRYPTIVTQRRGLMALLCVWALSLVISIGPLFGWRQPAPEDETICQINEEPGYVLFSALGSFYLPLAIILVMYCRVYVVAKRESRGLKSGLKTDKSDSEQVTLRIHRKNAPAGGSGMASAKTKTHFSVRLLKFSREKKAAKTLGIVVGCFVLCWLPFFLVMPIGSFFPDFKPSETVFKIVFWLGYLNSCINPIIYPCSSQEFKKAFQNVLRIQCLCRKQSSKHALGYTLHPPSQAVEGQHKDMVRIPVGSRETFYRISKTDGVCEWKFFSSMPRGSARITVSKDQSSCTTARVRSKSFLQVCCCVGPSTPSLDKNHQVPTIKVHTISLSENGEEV
T1 sequence (P25100 whole entry): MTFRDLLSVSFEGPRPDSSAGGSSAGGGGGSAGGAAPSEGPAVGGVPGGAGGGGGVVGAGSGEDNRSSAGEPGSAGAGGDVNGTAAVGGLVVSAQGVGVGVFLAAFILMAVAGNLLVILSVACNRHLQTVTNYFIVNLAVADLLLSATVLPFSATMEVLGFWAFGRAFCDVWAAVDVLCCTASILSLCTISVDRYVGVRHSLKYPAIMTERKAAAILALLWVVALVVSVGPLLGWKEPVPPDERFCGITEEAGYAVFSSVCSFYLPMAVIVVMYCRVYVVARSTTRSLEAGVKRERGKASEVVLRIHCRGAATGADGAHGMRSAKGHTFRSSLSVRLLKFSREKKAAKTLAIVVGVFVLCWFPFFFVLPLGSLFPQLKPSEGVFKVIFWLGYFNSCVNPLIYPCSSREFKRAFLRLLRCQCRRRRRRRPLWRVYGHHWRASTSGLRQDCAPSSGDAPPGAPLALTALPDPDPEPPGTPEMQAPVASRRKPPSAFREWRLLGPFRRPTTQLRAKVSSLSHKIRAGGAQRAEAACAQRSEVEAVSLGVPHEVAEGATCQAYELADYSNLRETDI
T1 sequence (P35368 whole entry): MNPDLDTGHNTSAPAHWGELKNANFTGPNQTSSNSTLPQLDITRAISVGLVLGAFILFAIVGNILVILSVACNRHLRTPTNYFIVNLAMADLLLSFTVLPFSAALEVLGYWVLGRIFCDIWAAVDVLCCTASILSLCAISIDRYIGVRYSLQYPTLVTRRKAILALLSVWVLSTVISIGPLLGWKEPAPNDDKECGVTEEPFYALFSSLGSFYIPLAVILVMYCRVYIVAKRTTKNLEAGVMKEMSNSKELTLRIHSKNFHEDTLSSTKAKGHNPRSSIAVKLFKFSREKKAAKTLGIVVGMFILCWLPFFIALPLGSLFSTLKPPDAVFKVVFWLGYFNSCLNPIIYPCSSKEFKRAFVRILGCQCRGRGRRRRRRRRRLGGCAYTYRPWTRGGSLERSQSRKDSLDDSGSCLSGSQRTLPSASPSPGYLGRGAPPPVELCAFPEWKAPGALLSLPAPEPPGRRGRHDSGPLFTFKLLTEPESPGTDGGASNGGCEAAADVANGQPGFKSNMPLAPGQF
Procedure, shortened: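 Competition binding against [3H]-7-methoxyprazosin, with phentolamine as the reference compound.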

[2] = biological target: T2, 5-hydroxytryptamine receptor 1A (Homo sapiens, UniProt P08908); experiment: Displacement of [3H]8-OH-DPAT from 5HT1AR (unknown origin) by competition binding assay
T2 sequence (P08908 whole entry): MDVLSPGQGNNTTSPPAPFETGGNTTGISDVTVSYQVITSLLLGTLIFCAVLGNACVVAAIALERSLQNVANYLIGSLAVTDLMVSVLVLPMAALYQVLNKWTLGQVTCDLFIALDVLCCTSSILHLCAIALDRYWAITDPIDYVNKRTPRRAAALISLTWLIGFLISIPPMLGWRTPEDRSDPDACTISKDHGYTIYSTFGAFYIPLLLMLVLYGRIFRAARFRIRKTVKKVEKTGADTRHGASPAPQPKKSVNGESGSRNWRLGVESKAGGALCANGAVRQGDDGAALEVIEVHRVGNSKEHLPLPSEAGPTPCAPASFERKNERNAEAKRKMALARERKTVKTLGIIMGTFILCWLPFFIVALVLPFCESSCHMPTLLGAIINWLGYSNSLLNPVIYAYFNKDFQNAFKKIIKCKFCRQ

[3] = organism: Homo sapiens; experiment: Selectivity index, ratio of Ki for alpha1 adrenergic receptor (unknown origin) to Ki for 5HT1AR (unknown origin)
[4] = biological target: T3, 5-hydroxytryptamine receptor 1A (Homo sapiens) (UniProt P08908); experiment: Agonist activity at human 5HT1AR expressed in CHO cells assessed as increase in [35S]GTPgammaS binding by liquid scintillation spectrometry relative to untreated control; type: functional, cell-based; conditions: in the assay text read “relative to 5-HT” for “relative to untreated control”
T3 sequence (whole entry): T2 sequence (P08908 whole entry)
Procedure, shortened: (§1)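 CHO-h5-HT1A cell membranes (30 μg) preincubated 5 min at room temperature with set concentrations of ligand in 20 mM HEPES pH 7.4, 3 mM MgCl2, 100 mM NaCl, 3 μM GDP. [35S]GTPγS (0.1 nM) then added, 60 min at room temperature. Stopped by rapid filtration through GF/B filters with three ice-cold 20 mM HEPES pH 7.4 washes. Bound radioactivity counted by liquid scintillation.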

[5] = biological target: T3, 5-hydroxytryptamine receptor 1A (Homo sapiens); experiment: (§2) Agonist activity at human 5HT1AR expressed in CHO cells assessed as increase in [35S]GTPgammaS binding by liquid scintillation spectrometry; type: functional, cell-based; procedure, shortened: as §1
[6] = biological target: T2, 5-hydroxytryptamine receptor 1A; experiment: as §2; type: functional, cell-based; procedure, shortened: as §1

Ki [1] | Ki [2] | Ratio Ki [3] | Emax [4] | Activity [5] | EC50 [6] | Compound
> 10000 nM | 1.7 nM | > 10000 | – | – | – | Cn1c(=O)cnn(CCCCN2CCN(c3ccccc3O)CC2)c1=O
24.5 nM | 0.44 nM | – | – | – | – | Cn1c(=O)cnn(CCCCN2CCN(c3cccc4ccc(O)cc34)CC2)c1=O
1.8 nM | 0.46 nM | – | – | – | – | CSc1ccccc1N1CCN(CCCCn2ncc(=O)n(C)c2=O)CC1
> 10000 nM | 68 nM | – | – | – | – | Cn1c(=O)cnn(CCCCN2CCN(c3ccc(F)cn3)CC2)c1=O
> 10000 nM | 1.4 nM | – | – | – | – | Cn1c(=O)cnn(CCCCN2CCN(c3cccc(Br)n3)CC2)c1=O
> 10000 nM | 175 nM | – | – | – | – | Cn1c(=O)cnn(CCCCN2CCN(c3ncccn3)CC2)c1=O [EPTAPIRONE]
> 10000 nM | 350 nM | – | – | – | – | Cn1c(=O)cnn(CCCN2CCN(c3ccccc3)CC2)c1=O
450 nM | 28 nM | – | – | – | – | Cn1c(=O)cnn(CCCCN2CCN(c3c(Br)cccc3C#N)CC2)c1=O
> 10000 nM | 4.8 nM | – | – | – | – | Cn1c(=O)cnn(CCCCN2CCN(c3c(F)cccc3C#N)CC2)c1=O
7.3 nM | 0.835 nM | – | – | – | – | Cn1c(=O)cnn(CCCCN2CCN(c3ccccc3C#N)CC2)c1=O
> 10000 nM | 414 nM | – | – | – | – | COc1ccc(N2CCN(CCCCn3ncc(=O)n(C)c3=O)CC2)cc1
450 nM | 220 nM | – | – | – | – | CNc1ccccc1N1CCN(CCCCn2ncc(=O)n(C)c2=O)CC1
64 nM | 2.5 nM | 25 | 93% | Dose-dependent effect | 0.3 nM | Cn1c(=O)cnn(CCCCN2CCN(c3ccccc3)CC2)c1=O
6.75 nM | – | 45 | – | Dose-dependent effect | – | COc1ccccc1N1CCN(CCCCn2ncc(=O)n(C)c2=O)CC1
> 10000 nM | 175 nM | – | – | – | – | COc1ccc2cccc(N3CCN(CCCn4ncc(=O)n(C)c4=O)CC3)c2c1
1.8 nM | 0.66 nM | – | – | – | – | CCOc1ccccc1N1CCN(CCCCn2ncc(=O)n(C)c2=O)CC1

Ki [1] | Ki [2] | Ratio Ki [3] | Emax [4] | Activity [5] | EC50 [6] | Compound
48 nM | 2.1 nM | – | – | – | – | CCOc1ccc2cccc(N3CCN(CCCCn4ncc(=O)n(C)c4=O)CC3)c2c1
> 10000 nM | 250 nM | – | – | – | – | Cn1c(=O)cnn(CCCN2CCN(c3ccccc3F)CC2)c1=O
> 10000 nM | 1.2 nM | – | 80% | Dose-dependent effect | 0.8 nM | Cn1c(=O)cnn(CCCCN2CCN(c3ncccc3F)CC2)c1=O
262 nM | 1.1 nM | – | 85% | Dose-dependent effect | 0.08 nM | Cn1c(=O)cnn(CCCCN2CCN(c3ccccn3)CC2)c1=O
280 nM | 0.8 nM | 42 | – | – | – | Cn1c(=O)cnn(CCCCN2CCN(c3ccccc3OCCCF)CC2)c1=O
> 10000 nM | 240 nM | – | – | – | – | COc1ccc2cccc(N3CCN(CCCCCn4ncc(=O)n(C)c4=O)CC3)c2c1
350 nM | 180 nM | – | – | – | – | CN(C)c1ccccc1N1CCN(CCCCn2ncc(=O)n(C)c2=O)CC1
> 10000 nM | 0.2 nM | – | 95% | Dose-dependent effect | 0.2 nM | Cn1c(=O)cnn(CCCCN2CCN(c3cccc(F)n3)CC2)c1=O
> 10000 nM | 190 nM | – | – | – | – | COc1ccc(N2CCN(CCCCn3ncc(=O)n(C)c3=O)CC2)c(OC)c1
> 10000 nM | 240 nM | – | – | – | – | COc1ccccc1N1CCN(CCn2ncc(=O)n(C)c2=O)CC1
> 10000 nM | 180 nM | – | – | – | – | COc1ccccc1N1CCN(CCCn2ncc(=O)n(C)c2=O)CC1
> 10000 nM | 150 nM | – | – | – | – | COc1ccccc1N1CCN(CCCCCn2ncc(=O)n(C)c2=O)CC1
> 10000 nM | 2.8 nM | – | – | – | – | Cn1c(=O)cnn(CCCCN2CCN(c3cccc(O)c3)CC2)c1=O
> 10000 nM | 8 nM | – | – | – | – | Cn1c(=O)cnn(CCCCN2CCN(c3ccccc3S)CC2)c1=O
9.73 nM | 1.89 nM | – | – | – | – | Cn1c(=O)cnn(CCCCN2CCN(c3ccccc3F)CC2)c1=O
380 nM | 215 nM | – | – | – | – | COc1ccc(N2CCN(CCCCn3ncc(=O)n(C)c3=O)CC2)c(C#N)c1

Compound | Ki [1] | Ki [2] | Ratio Ki [3] | Emax [4] | Activity [5] | EC50 [6]
Cn1c(=O)cnn(CCCCN2CCN(c3ccc(I)cc3)CC2)c1=O | 103 nM | 58.8 nM | – | – | – | –
